15 compounds from ChEMBL document CHEMBL4393724, “Betulin-1,4-quinone hybrids: Synthesis, anticancer activity and molecular docking study with NQO1 enzyme” (Eur J Med Chem, 2019) can be followed below.

By pIC50 is commonly meant −log10 of the IC50, conventionally taken in molar units.

pIC50: −log10 of the molar value.

Common to all, as to format: functional, cell-based
One experiment concerns T47D. In words: Antiproliferative activity against human T47D cells assessed as reduction in cell viability incubated for 72 hrs by WST1 assay. The note with it: for pIC50: Homo sapiens, T47D, 72 h, read-out: IC50; for IC50: t47d. Background: Tetrazolium assays rely on reduction of a dye to a coloured formazan, in cell work by metabolically active cells.
A further experiment relates to SNB-19. In words: Antiproliferative activity against human SNB19 cells assessed as reduction in cell viability incubated for 72 hrs by WST1 assay. The note with it: for IC50: snb-19; for pIC50: Homo sapiens, SNB-19, 72 h, read-out: IC50.
In the next experiment the test system is COLO-829. In words: Antiproliferative activity against human COLO829 cells assessed as reduction in cell viability incubated for 72 hrs by WST1 assay. Particulars: for pIC50: Homo sapiens, COLO-829, 72 h, read-out: IC50; for IC50: colo-829; call rule not given here.
Another experiment relates to MCF7. In words: Antiproliferative activity against human MCF7 cells assessed as reduction in cell viability incubated for 72 hrs by WST1 assay. The note with it: for pIC50: Homo sapiens, MCF7, 72 h, read-out: IC50; for IC50: mcf7. A digest of the protocol: (§1)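 Cells held at 37 °C under 5% CO2 and seeded at 5 × 10^4 cells/well in DMEM with 10% FCS plus streptomycin and penicillin. Compounds were dissolved in DMSO and exposed for 72 h. WST-1 formazan was read at 450 nm. IC50 was derived from the mean ± SD of at least three independent experiments run in triplicate. Cisplatin served as reference.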

In a further experiment the test system is MDA-MB-231. In words: Antiproliferative activity against human MDA-MB-231 cells assessed as reduction in cell viability incubated for 72 hrs by WST1 assay. The note with it: for pIC50: Homo sapiens, MDA-MB-231, 72 h, read-out: IC50; for IC50: mda-mb-231.
Another experiment deals with C32. In words: Antiproliferative activity against human C32 cells assessed as reduction in cell viability incubated for 72 hrs by WST1 assay. Particulars: for IC50: c32; for pIC50: Homo sapiens, C32, 72 h, read-out: IC50. A digest of the protocol:
as §1

A further experiment concerns A549. In words: Antiproliferative activity against human A549 cells assessed as reduction in cell viability incubated for 72 hrs by WST1 assay. The note with it: for pIC50: Homo sapiens, A549, 72 h, read-out: IC50; for IC50: a549. A digest of the protocol:
as §1

For `C=C(C)[C@@H]1CC[C@]2(COC3=C(Cl)C(=O)c4cccnc4C3=O)CC[C@]3(C)[C@H](CC[C@@H]4[C@@]5(C)CC[C@H](O)C(C)(C)[C@@H]5CC[C@]43C)[C@@H]12`, the pIC50 with T47D is 4.88; in the experiment with COLO-829, 4.02; with MCF7, 4.02; in the experiment with MDA-MB-231 it was 4.09; in the experiment on A549, 5.07. In addition, the IC50 result in the experiment on SNB-19 and with C32 was “Not Active” in each case.

As for `C=C(C)[C@@H]1CC[C@]2(COC3=C(Cl)C(=O)c4cccnc4C3=O)CC[C@]3(C)[C@H](CC[C@@H]4[C@@]5(C)CC[C@H](OC(C)=O)C(C)(C)[C@@H]5CC[C@]43C)[C@@H]12`, the IC50 entry in the experiment with T47D, with SNB-19, with COLO-829, in the experiment on MDA-MB-231 and in the experiment on C32 was “Not Active” each time. Besides, the pIC50 in the experiment with MCF7 is 4.01; in the experiment with A549 it was 4.84.

With `C=C(COC1=C(Cl)C(=O)c2ccc(C)nc2C1=O)[C@@H]1CC[C@]2(COC(C)=O)CC[C@]3(C)[C@H](CC[C@@H]4[C@@]5(C)CC[C@H](OC(C)=O)C(C)(C)[C@@H]5CC[C@]43C)[C@@H]12`, the pIC50 in the experiment on T47D was 4.99; in the experiment on COLO-829 it was 6.92; in the experiment on MCF7, 6.03; in the experiment on MDA-MB-231 it was 6.96; with C32, 5.94; in the experiment with A549, 6.08. In addition, in the experiment on SNB-19, the IC50 result is recorded as “Not Active”.

`C=C(C)[C@@H]1CC[C@]2(COC3=C(Cl)C(=O)c4ccccc4C3=O)CC[C@]3(C)[C@H](CC[C@@H]4[C@@]5(C)CC[C@H](OC(C)=O)C(C)(C)[C@@H]5CC[C@]43C)[C@@H]12`: the pIC50 with T47D was 4.90; in the experiment on SNB-19, 5.47; in the experiment with COLO-829, 5.97; in the experiment on MCF7, 4.15; in the experiment with C32 it was 4.86; in the experiment with A549, 5.94. Further, the IC50 entry in the experiment on MDA-MB-231 was “Not Active”.

In the case of `C=C(C)[C@@H]1CC[C@]2(COC3=C(Cl)C(=O)c4ccccc4C3=O)CC[C@]3(C)[C@H](CC[C@@H]4[C@@]5(C)CC[C@H](O)C(C)(C)[C@@H]5CC[C@]43C)[C@@H]12`, the pIC50 in the experiment with T47D is 5.83; in the experiment on SNB-19, 5.02; with A549, 4.97. The IC50 result with COLO-829, with MCF7, in the experiment on MDA-MB-231 and in the experiment with C32 was “Not Active” in each case.

As to `C=C(C)[C@@H]1CC[C@]2(COC3=C(Cl)C(=O)c4ccc(C)nc4C3=O)CC[C@]3(C)[C@H](CC[C@@H]4[C@@]5(C)CC[C@H](O)C(C)(C)[C@@H]5CC[C@]43C)[C@@H]12`, the pIC50 was 4.04 in the experiment with T47D; 5.95 in the experiment with COLO-829; 4.96 in the experiment with MDA-MB-231; 4.90 in the experiment on C32; 5.79 in the experiment on A549. In addition, the IC50 result in the experiment on SNB-19 and with MCF7 was “Not Active” in each case.

Consider `Cc1ccc2c(n1)C(=O)C(Cl)=C(Cl)C2=O`, for which the IC50 entry in the experiment with T47D, with SNB-19, with MCF7, in the experiment with MDA-MB-231, with C32 and in the experiment on A549 was “Not Active” throughout. Also, the pIC50 in the experiment on COLO-829 is 4.58.

Consider `C=C(C)[C@@H]1CC[C@]2(COC3=C(Cl)C(=O)c4ccc(C)nc4C3=O)CC[C@]3(C)[C@H](CC[C@@H]4[C@@]5(C)CC[C@H](OC(C)=O)C(C)(C)[C@@H]5CC[C@]43C)[C@@H]12`, for which the IC50 entry with T47D and with SNB-19 was “Not Active” each time. In addition, the pIC50 with COLO-829 is 4.03; in the experiment on MCF7, 4.05; in the experiment with MDA-MB-231 it was 5.23; in the experiment on C32, 5.88; with A549, 6.19.

Take `C=C(COC1=C(Cl)C(=O)c2cccnc2C1=O)[C@@H]1CC[C@]2(COC(C)=O)CC[C@]3(C)[C@H](CC[C@@H]4[C@@]5(C)CC[C@H](OC(C)=O)C(C)(C)[C@@H]5CC[C@]43C)[C@@H]12`: the pIC50 in the experiment on T47D is 4.89; in the experiment with SNB-19, 4.20; in the experiment with COLO-829 it was 6.89; in the experiment on MCF7 it was 4.93; in the experiment with MDA-MB-231, 4.22; in the experiment with C32, 4.64. The pIC50 in the experiment with A549 is 5.48.

Turning to `C#CC(=O)OC[C@]12CC[C@@H](C(=C)C)[C@@H]1[C@H]1CC[C@@H]3[C@@]4(C)CC[C@H](OC5=C(Cl)C(=O)c6ccc(C)nc6C5=O)C(C)(C)[C@@H]4CC[C@@]3(C)[C@]1(C)CC2`, the IC50 result with T47D, in the experiment with COLO-829 and in the experiment on C32 was “Not Active” in each case. Further, the pIC50 in the experiment on SNB-19 was 4.96; with MCF7 it was 4.75; in the experiment on MDA-MB-231, 4.43; in the experiment with A549, 4.73.

On to `C=C(C)[C@@H]1CC[C@]2(COC(C)=O)CC[C@]3(C)[C@H](CC[C@@H]4[C@@]5(C)CC[C@H](OC6=C(Cl)C(=O)c7cccnc7C6=O)C(C)(C)[C@@H]5CC[C@]43C)[C@@H]12`, for which the pIC50 in the experiment on T47D is 4.06; with A549, 4.87. The IC50 entry in the experiment on SNB-19, in the experiment on COLO-829, in the experiment with MCF7, in the experiment with MDA-MB-231 and with C32 was “Not Active” in each case.

For `C#CC(=O)OC[C@]12CC[C@@H](C(=C)C)[C@@H]1[C@H]1CC[C@@H]3[C@@]4(C)CC[C@H](OC5=C(Cl)C(=O)c6ccccc6C5=O)C(C)(C)[C@@H]4CC[C@@]3(C)[C@]1(C)CC2`, the pIC50 in the experiment with T47D is 4.02; with MCF7, 4.44; with MDA-MB-231 it was 5.17; in the experiment with C32, 5.98; in the experiment with A549, 5.89. For the same compound, the IC50 result with SNB-19 and with COLO-829 was “Not Active” in each case.

Take `C=C(COC1=C(Cl)C(=O)c2ccccc2C1=O)[C@@H]1CC[C@]2(COC(C)=O)CC[C@]3(C)[C@H](CC[C@@H]4[C@@]5(C)CC[C@H](OC(C)=O)C(C)(C)[C@@H]5CC[C@]43C)[C@@H]12`: the IC50 entry in the experiment on T47D, with SNB-19, in the experiment on COLO-829 and in the experiment on MCF7 was “Not Active” throughout. Moreover, the pIC50 was 4.21 in the experiment on MDA-MB-231, 4.61 in the experiment on C32 and 4.27 in the experiment on A549.

Take `C=C(C)[C@@H]1CC[C@]2(CO)CC[C@]3(C)[C@H](CC[C@@H]4[C@@]5(C)CC[C@H](O)C(C)(C)[C@@H]5CC[C@]43C)[C@@H]12` [BETULIN]: the pIC50 is 4.68 with T47D, 4.36 with MCF7, 4.02 in the experiment with MDA-MB-231 and 4.22 in the experiment on A549. The IC50 result in the experiment with SNB-19, with COLO-829 and in the experiment on C32 was “Not Active” throughout.

For the compound `O=C1C(Cl)=C(Cl)C(=O)c2ccccc21` [Dichlon], the IC50 result in the experiment with T47D, with SNB-19, in the experiment with MCF7, in the experiment with MDA-MB-231, with C32 and in the experiment with A549 was “Not Active” each time. Moreover, in the experiment with COLO-829, the pIC50 was 4.42.
